Compounds with a hit are over-represented: about 1.2% of the library has one in this group of screens.
S1P3 antag – S1P3 (human) receptor antagonism; Q99500; CHO S1P3 NFAT-BLA reporter, FRET fluorescence, antagonist mode; inhibition, % at 4.98 µM; 170,000 tested, 0.27% active; AID 485;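 active = inhibition above the plate cutoff, the mean inhibition of test wells on that plate plus 3 SD, cut at about 28% in these data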;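 note: cells challenged with S1P at its EC80 of 0.8 µM; blue over green emission ratio from cleaved BLA substrate after 4 h stimulation; 0% = S1P-stimulated wells and 100% = unstimulated DMSO-only wells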
Biofilm kill mix – mixture kills Candida albicans biofilm cells. 120,000 tested, 0.02% active. C. albicans biofilm persisters + clotrimazole, fluorescence viability; primary screen in compound mixtures of four per well. inhibition, % at 7.6 µM;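 active = inhibition above 30.3% in the primary screen of four-compound pools, then above 30% when the compound was retested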;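 note: compounds exposed to preformed 24 h biofilms for 48 h; 0% = untreated biofilm control and 100% = clotrimazole plus chlorhexidine kill blank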
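Test system: C. albicans biofilms. Buffer or medium: RPMI/MOPS medium, pH 7.0. Timing: 48 h compound exposure at 37 °C. Technique: Alamar Blue fluorescence. Evaluation: percent inhibition of biofilm viability.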
Efa HMGR inh – E. faecalis class II HMG-CoA reductase inhibition; inhibition, % at 10 µM; AID 1066; purified E. faecalis HMGR, NADPH absorbance 340 nm kinetic; 190,000 tested, 0.41% active;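 active = inhibition above a set limit, the median over all tested compounds plus 3 SD, cut at about 9.5% in these data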;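 note: enzyme runs in reverse so mevalonate oxidation gives rising NADPH absorbance; 0% = complete reaction with DMSO and 100% = background rate lacking mevalonate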
S1P4 antagonist – blocks the human S1P4 receptor. S1P4-expressing cells, antagonist mode, reporter read-out. 220,000 tested, 0.26% active. inhibition, % at 4.98 µM. O95977; in the data active = inhibition above about 29%;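 note: 0% = wells stimulated with agonist and 100% = vehicle wells without agonist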
Target sequence (O95977 whole entry, looked up): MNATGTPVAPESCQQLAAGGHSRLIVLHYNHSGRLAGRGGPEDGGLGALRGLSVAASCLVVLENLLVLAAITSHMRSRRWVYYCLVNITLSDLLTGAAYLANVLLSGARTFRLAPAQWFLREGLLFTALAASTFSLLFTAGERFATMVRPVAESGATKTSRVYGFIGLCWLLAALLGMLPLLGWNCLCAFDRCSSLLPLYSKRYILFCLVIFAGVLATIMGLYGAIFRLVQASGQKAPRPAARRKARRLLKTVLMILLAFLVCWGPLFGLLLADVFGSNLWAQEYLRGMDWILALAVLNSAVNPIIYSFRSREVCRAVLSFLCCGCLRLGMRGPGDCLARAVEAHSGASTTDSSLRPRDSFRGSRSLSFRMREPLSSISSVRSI
Rad51 HR inh – blocks human Rad51 in homologous recombination. 200,000 tested, 0.085% active. hRad51 DNA strand exchange, fluorescence dequenching. Q06609. inhibition, % at 10 µM;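 active = inhibition above 40% at the single screening dose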;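 note: 0% = DMSO control wells and 100% = blanks with heterologous ssDNA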
Target sequence (Q06609 whole entry, looked up): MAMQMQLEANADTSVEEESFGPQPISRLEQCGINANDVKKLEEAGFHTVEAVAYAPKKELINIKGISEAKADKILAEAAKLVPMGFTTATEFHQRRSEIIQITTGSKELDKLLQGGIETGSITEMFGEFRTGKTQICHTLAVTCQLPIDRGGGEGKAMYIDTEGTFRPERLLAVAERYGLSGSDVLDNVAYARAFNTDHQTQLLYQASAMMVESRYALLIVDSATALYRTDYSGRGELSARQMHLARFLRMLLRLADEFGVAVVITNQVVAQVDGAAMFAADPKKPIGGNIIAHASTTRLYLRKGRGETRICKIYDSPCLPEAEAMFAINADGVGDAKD
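Read-out basis: percent inhibition relative to plate controls and blanks / Assay system: human Rad51 nucleoprotein filaments preassembled on unlabelled ssDNA / Timing: filaments 15 min 37 °C, then compound 30 min / Control set: per-plate controls and blanks / Technique: fluorescence dequenching at 485/520 nm / Compound: 10 µM final, single point / Also added: Fluorescein- and BHQ1-tagged 47-mer duplex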
S1P4 agonist – activates the human S1P4 receptor; AID 1509; S1P4-expressing cell line, agonist reporter assay; activation, % at 4.98 µM; O95977; 220,000 tested, 0.35% active; in the data active = activation above about 11%;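 note: 0% = DMSO vehicle and 100% = reference agonist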
S1P4 antag conf – human S1P4 antagonism, confirmation. 520 tested, 71% active. shares compounds with S1P4 antagonist. inhibition, % at 4.98 µM. S1P4-expressing cell line, antagonist mode, reporter read-out; in the data active = inhibition above about 30%
S1P1 antagonist – human S1P1 antagonism as S1P4 antagonist counter-screen; cell-based S1P1 antagonist counterscreen, inhibition; shares compounds with S1P4 antagonist; inhibition, % at 4.98 µM; 520 tested, 37% active; in the data active = inhibition above about 40%;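 note: receptor stimulated with S1P near its EC80; 0% = agonist stimulated wells and 100% = vehicle only wells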
Numbers without * were called inactive.

What do the screens show for `CCN1CCN(c2ccc(NC(=O)c3ccc([N+](=O)[O-])o3)cc2Cl)CC1`?
S1P3 antag: 0.1; Biofilm kill mix: 13.5; Efa HMGR inh: -5.7; S1P4 antagonist: 85.9*; Rad51 HR inh: 9.8; S1P4 agonist: -2.9; S1P4 antag conf: 74.7*; S1P1 antagonist: 67.2*

What do the screens show for `NC(=O)Cn1c(=O)n(C2CCCCC2)c(=O)c2c3c(sc21)CCCCC3`?
S1P3 antag: -8.4; Biofilm kill mix: 12.9; Efa HMGR inh: 0.8; S1P4 antagonist: -7.4; Rad51 HR inh: -5.2; S1P4 agonist: 2.2

How did CNC1=C([N+](=O)[O-])CC([N+](=O)[O-])=C(N2CCNCC2)N1C do in these assays?
S1P3 antag: -22.8; Biofilm kill mix: 7.9; Efa HMGR inh: -2.5; S1P4 antagonist: 35.1*; Rad51 HR inh: 0.4; S1P4 agonist: -0.3; S1P4 antag conf: -1.5; S1P1 antagonist: 1.6

How did COc1ccc(NC(=O)/C(Cl)=C(/Cl)S(=O)(=O)Cc2ccccc2)cn1 do in these assays?
Efa HMGR inh: -4.7; S1P4 antagonist: 66.5*; Rad51 HR inh: -3.9; S1P4 agonist: 4.2; S1P4 antag conf: 118.9*; S1P1 antagonist: 61.5*

How did Cc1ccc(CNC(=O)CSc2c3c(nc4ccc(Cl)cc24)CCCC3)o1 do in these assays?
Efa HMGR inh: 0.8; S1P4 antagonist: 35.0*; Rad51 HR inh: 1.4; S1P4 agonist: -1.3; S1P4 antag conf: 29.1*; S1P1 antagonist: 6.8

What do the screens show for `O=C(Nc1nnc(-c2cccs2)o1)c1cccc(Oc2ccccc2)c1`?
S1P3 antag: -32.5; Efa HMGR inh: -3.6; S1P4 antagonist: 32.2*; Rad51 HR inh: -3.8; S1P4 agonist: 2.2; S1P4 antag conf: 98.5*; S1P1 antagonist: 94.2*

How did CC1CCCC(C)N1C(=O)CSc1nnnn1Cc1ccccc1 (stereo not drawn) do in these assays?
S1P3 antag: -18.4; Efa HMGR inh: 0.2; S1P4 antagonist: 91.7*; Rad51 HR inh: 8.8; S1P4 agonist: 1.3; S1P4 antag conf: 1.5; S1P1 antagonist: -1.5

How did O=C(COC(=O)C12CC3CC(CC(C3)C1)C2)Nc1ccc(OC(F)F)cc1 do in these assays?
Efa HMGR inh: -3.5; S1P4 antagonist: -5.3; Rad51 HR inh: -6.5; S1P4 agonist: 1.1

How did Oc1[nH]c2ccc(Br)cc2c1N=NC(=S)N1CCOCC1 do in these assays?
S1P3 antag: -3.3; Biofilm kill mix: 5.7; S1P4 antagonist: 32.7*; Rad51 HR inh: -3.1; S1P4 agonist: -1.3; S1P4 antag conf: 101.5*; S1P1 antagonist: 58.3*

What do the screens show for `Cc1ccc(C2=Nc3ccccc3SC(c3cccc([N+](=O)[O-])c3)C2)cc1` (stereo not drawn)?
S1P3 antag: 3.1; Biofilm kill mix: 11.1; S1P4 antagonist: 45.5*; Rad51 HR inh: 17.8; S1P4 agonist: 1.0; S1P4 antag conf: 11.8; S1P1 antagonist: 5.7

How did O=C(Nc1ccc(S(=O)(=O)N2CCOCC2)cc1)c1ccc([N+](=O)[O-])o1 do in these assays?
S1P3 antag: 3.0; Biofilm kill mix: 24.2; S1P4 antagonist: 67.7*; Rad51 HR inh: 4.4; S1P4 agonist: 1.1; S1P4 antag conf: 85.4*; S1P1 antagonist: 35.9

What do the screens show for `C=CCOC(=O)C1=C(C)N=C2SCCC(=O)N2C1c1ccc(OC(=O)c2ccco2)cc1` (stereo not drawn)?
Efa HMGR inh: -1.1; S1P4 antagonist: 37.7*; Rad51 HR inh: -1.2; S1P4 agonist: 0.3; S1P4 antag conf: 58.6*; S1P1 antagonist: 52.3*

How did Cc1nc(C(C)NC(=O)CCc2nnc(Cc3c[nH]c4ccccc34)o2)cs1 (stereo not drawn) do in these assays?
S1P3 antag: 13.9; Biofilm kill mix: 21.6; Efa HMGR inh: -5.0; S1P4 antagonist: 9.3; Rad51 HR inh: -6.5; S1P4 agonist: 0.8

How did O=C(Cc1cccs1)NC(c1ccccc1)c1ccccc1 do in these assays?
S1P3 antag: -9.5; Biofilm kill mix: 2.5; Efa HMGR inh: 2.9; S1P4 antagonist: -7.6; S1P4 agonist: 1.0

What do the screens show for `O=C(NCc1cccnc1)/C(=C\c1ccc(-c2ccc(Cl)c(Cl)c2)o1)S(=O)(=O)c1ccccc1`?
S1P3 antag: 10.0; Biofilm kill mix: 21.3; Efa HMGR inh: -2.5; S1P4 antagonist: 57.9*; S1P4 agonist: -0.9; S1P4 antag conf: 108.0*; S1P1 antagonist: 48.4*

Results for COc1ccc(S(=O)(=O)Nc2cccc(/C=C/C(=O)O)c2)cc1 ?
S1P3 antag: -6.5; Biofilm kill mix: 12.5; Efa HMGR inh: -6.0; S1P4 antagonist: -2.2; Rad51 HR inh: 7.6; S1P4 agonist: 0.2

Results for CC(=O)Nc1cccc(C(=O)/C=C/c2ccc(F)cc2)c1 ?
S1P3 antag: -0.8; Biofilm kill mix: 15.9; Efa HMGR inh: -2.1; S1P4 antagonist: 46.1*; Rad51 HR inh: 3.2; S1P4 agonist: -1.3; S1P4 antag conf: 71.9*; S1P1 antagonist: 23.4

Results for CCCCc1nc(SCCN2CCOCC2)c2c(=O)n(C)c(=O)n(C)c2n1 ?
S1P3 antag: -14.6; Biofilm kill mix: 15.3; Efa HMGR inh: 0.9; S1P4 antagonist: -3.0; Rad51 HR inh: -2.8; S1P4 agonist: 1.4

How did C#CCSc1nnc(CSc2nc3ccccc3s2)n1-c1ccccc1 do in these assays?
Efa HMGR inh: -2.4; S1P4 antagonist: 3.9; Rad51 HR inh: -0.8; S1P4 agonist: 0.5

How did CCOC(=O)/C(C#N)=C(\N)C(C)C(=O)Nc1ccccn1 (stereo not drawn) do in these assays?
S1P3 antag: -14.0; Efa HMGR inh: -3.3; S1P4 antagonist: 1.4; Rad51 HR inh: -3.4; S1P4 agonist: -0.7

Results for Cc1noc(/C=C/c2nn(C)cc2Cl)c1[N+](=O)[O-] ?
S1P3 antag: -0.3; Biofilm kill mix: 16.8; S1P4 antagonist: 34.5*; Rad51 HR inh: 0.2; S1P4 agonist: 1.2; S1P4 antag conf: 59.1*; S1P1 antagonist: 20.7

What do the screens show for `COc1ccc(CCC(C)Nc2cccc(C)c2)cc1` (stereo not drawn)?
Efa HMGR inh: -0.8; S1P4 antagonist: -0.4; Rad51 HR inh: -6.4; S1P4 agonist: -2.0

How did CC1CCCC(C)N1C(=O)CSc1nnnn1-c1cccc2c1CCCC2 (stereo not drawn) do in these assays?
Efa HMGR inh: -3.0; S1P4 antagonist: 14.4; Rad51 HR inh: 4.6; S1P4 agonist: -0.1

Results for O=C(NC(Cc1ccccc1)C(=O)O)/C(=C/c1ccccc1)NC(=O)c1ccccc1 (stereo not drawn) ?
S1P3 antag: -2.1; Biofilm kill mix: 17.8; Efa HMGR inh: -2.1; S1P4 antagonist: 45.0*; Rad51 HR inh: -0.3; S1P4 agonist: 1.0; S1P4 antag conf: 16.2; S1P1 antagonist: 2.1

How did Nc1ncnc2c1ncn2C1OC(CO)C(O)C1O (stereo not drawn) do in these assays?
S1P3 antag: -18.5; Biofilm kill mix: 30.9; Efa HMGR inh: 3.5; S1P4 antagonist: 38.8*; Rad51 HR inh: -11.9; S1P4 agonist: -1.9; S1P4 antag conf: 67.1*; S1P1 antagonist: 40.9*

High-throughput results (PubChem BioAssay)
